The test system of experiment [1] is Plasmodium falciparum. In words: Antimalarial activity against chloroquine-resistant Plasmodium falciparum FcB1 after 24 hrs. It counts as functional, organism-based. To be noted: FcB1, 24 h. In a few lines:
(§1)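 Asynchronous P. falciparum cultures in human erythrocytes (1% parasitemia, 1% final hematocrit) exposed to serially diluted compounds (DMSO stock, final DMSO ≤0.1%) for 24 h at 37 °C, then 0.5 µCi [3H]hypoxanthine per well added for a further 24 h. Growth inhibition from incorporated radioactivity versus drug-free control on the same plate; IC50 from concentration-response curve, means ± standard deviations of several independent experiments.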

Experiment [2] deals with T1, Histidine-rich protein PFHRP-II (Plasmodium falciparum) (UniProt P05227).
T1 sequence (whole entry): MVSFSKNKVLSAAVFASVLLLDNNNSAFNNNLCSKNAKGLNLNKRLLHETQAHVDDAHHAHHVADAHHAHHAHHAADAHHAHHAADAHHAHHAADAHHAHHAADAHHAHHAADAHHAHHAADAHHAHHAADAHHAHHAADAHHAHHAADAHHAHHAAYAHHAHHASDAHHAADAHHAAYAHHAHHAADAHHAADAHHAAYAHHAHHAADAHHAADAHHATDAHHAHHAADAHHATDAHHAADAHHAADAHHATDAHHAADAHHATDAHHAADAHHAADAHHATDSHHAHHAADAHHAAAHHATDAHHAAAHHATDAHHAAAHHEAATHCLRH
In words: Inhibition of beta-hematin formation at 5 mM. It counts as functional.

Experiment [3] deals with T2, Histidine-rich protein PFHRP-II (Plasmodium falciparum, UniProt P05227).
T2 sequence (P05227 whole entry): T1 sequence (whole entry)
In words: Inhibition of beta-hematin formation. It counts as functional.

Experiment [4] concerns the target T1, Histidine-rich protein PFHRP-II (Plasmodium falciparum). In words: Relative chloroquine IC50 for beta-hematin formation. It counts as functional.
In experiment [5] the test system is Plasmodium falciparum. In words: Antimalarial activity against chloroquine-sensitive Plasmodium falciparum Thai after 24 hrs. It counts as functional, organism-based. Summed up:
as §1

Experiment [6] deals with MRC5. In words: Cytotoxicity against human MRC5 cells. It counts as cell-based.
Experiment [7] is described as follows: Selectivity index, IC50 for MRC5 cells to IC50 for chloroquine-resistant Plasmodium falciparum FcB1. It counts as functional. Summed up:
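Ratio of IC50 on MRC-5 human diploid embryonic lung cells to IC50 on FcB1 parasites, the latter from the 24 h drug plus 24 h [3H]hypoxanthine incorporation assay.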

The nature of experiment [8]: Resistance index, IC50 for chloroquine-resistant Plasmodium falciparum FcB1 to chloroquine-sensitive Plasmodium falciparum Thai. It counts as functional. In a few lines:
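Ratio of IC50 values between the sensitive Thai and resistant FcB1 strains, each from the [3H]hypoxanthine incorporation assay (24 h drug exposure then 24 h label, asynchronous cultures, 1% parasitemia, 1% hematocrit).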

Experiment [9] deals with T1, Histidine-rich protein PFHRP-II (Plasmodium falciparum). Briefly: Inhibition of beta-hematin formation at 10 mM. It counts as functional.
Experiment [10] shares this target. In words: Inhibition of beta-hematin formation at 5.7 mM. It counts as functional.
Experiment [11] shares this target. In words: Inhibition of beta-hematin formation at 11.4 mM. It counts as functional.
Experiment [12] has the same target. In words: Inhibition of beta-hematin formation at 1 to 20 mM. It counts as functional.
Experiment [13] shares this target. In words: Inhibition of beta-hematin formation at 4.2 mM. It counts as functional.
The target is the same in experiment [14]. Briefly: Inhibition of beta-hematin formation at 8.4. It counts as functional. To be noted: concentration not given here.

This is an account of results in ChEMBL document CHEMBL1143174, “Pharmacomodulation on the 3-acetylursolic acid skeleton: Design, synthesis, and biological evaluation of novel N-{3-[4-(3-aminopropyl)piperazinyl]propyl}-3-O-acetylursolamide derivatives as antimalarial agents” (Bioorg Med Chem, 2008).

The term IC50 denotes the concentration at which inhibition is half-maximal. A low value points to greater potency in that assay. What is called inhibition is how much of the control response was suppressed.

Molecules are shown by their SMILES.

Compound `CC(=O)O[C@H]1CC[C@]2(C)[C@H]3CC=C4[C@@H]5[C@@H](C)[C@H](C)CC[C@]5(C(=O)NCCCN5CCN(CCCN(CC(C)C)CC(C)C)CC5)CC[C@@]4(C)[C@]3(C)CC[C@H]2C1(C)C` registered an IC50 in experiment [1] of 18.8 µM. In other words, the double-digit micromolar range.
As to `CC(=O)O[C@H]1CC[C@]2(C)[C@H]3CC=C4[C@@H]5[C@@H](C)[C@H](C)CC[C@]5(C(=O)NCCCN5CCN(CCCN(CCCc6ccccc6)CCCc6ccccc6)CC5)CC[C@@]4(C)[C@]3(C)CC[C@H]2C1(C)C`, in experiment [1], the IC50 turned out to be 8.06 µM.
Consider `CCCCCCCN(CCCCCCC)CCCN1CCN(CCCNC(=O)[C@]23CC[C@@H](C)[C@H](C)[C@H]2C2=CC[C@@H]4[C@@]5(C)CC[C@H](OC(C)=O)C(C)(C)[C@@H]5CC[C@@]4(C)[C@]2(C)CC3)CC1`, for which the IC50 in experiment [1] amounted to 41.8 µM.
`CC(=O)O[C@H]1CC[C@]2(C)[C@H]3CC=C4[C@@H]5[C@@H](C)[C@H](C)CC[C@]5(C(=O)NCCCN5CCN(CCCN(Cc6ccccc6)Cc6ccccc6)CC5)CC[C@@]4(C)[C@]3(C)CC[C@H]2C1(C)C` had an IC50 in experiment [1] of 21.1 µM.
As for `C[C@H]1[C@H](C)CC[C@]2(C(=O)O)CC[C@]3(C)C(=CC[C@@H]4[C@@]5(C)CC[C@H](O)C(C)(C)[C@@H]5CC[C@]43C)[C@H]12` [URSOLIC ACID], the IC50 is 52.9 µM in experiment [1] and > 20000 µM in experiment [3]. For the same compound, the inhibition in experiment [2] worked out at 17.9%. Further, in experiment [4], the Ratio IC50 was > 3.4.
Take `CC(=O)O[C@H]1CC[C@]2(C)[C@H]3CC=C4[C@@H]5[C@@H](C)[C@H](C)CC[C@]5(C(=O)NCCCN5CCN(CCCN)CC5)CC[C@@]4(C)[C@]3(C)CC[C@H]2C1(C)C`: the IC50 in [1] is 0.17 µM; in experiment [5], 0.46 µM; in [6], 1.61 µM; in [3], > 20000 µM. In [7], this compound came in with a Selectivity index of 9.6. Further, the Ratio in [8] came to 0.37. The inhibition is 12.9% in experiment [2] and 24.6% in experiment [9]. In addition, in experiment [4], the Ratio IC50 was > 3.4.
Consider `CC(=O)O[C@H]1CC[C@]2(C)[C@H]3CC=C4[C@@H]5[C@@H](C)[C@H](C)CC[C@]5(C(=O)NCCCN5CCN(CCCN(Cc6ccc(Br)cc6)Cc6ccc(Br)cc6)CC5)CC[C@@]4(C)[C@]3(C)CC[C@H]2C1(C)C`, for which the IC50 in experiment [1] was > 100 µM.
As to `CC(=O)O[C@H]1CC[C@]2(C)[C@H]3CC=C4[C@@H]5[C@@H](C)[C@H](C)CC[C@]5(C(=O)NCCCN5CCN(CCCN(Cc6ccc([N+](=O)[O-])cc6)Cc6ccc([N+](=O)[O-])cc6)CC5)CC[C@@]4(C)[C@]3(C)CC[C@H]2C1(C)C`, the IC50 in [1] is 3.57 µM; in [5] it was 3.05 µM; in experiment [6], 18.3 µM; in [3], > 20000 µM. Besides, the Selectivity index in experiment [7] came to 5.1. The Ratio in [8] turned out to be 1.17. The figures for the inhibition in experiment [10] and in [11] were 3.6% and 18.6%, respectively. Moreover, the Ratio IC50 in experiment [4] was > 3.4.
Turning to `CCN(CC)CCCC(C)Nc1ccnc2cc(Cl)ccc12` (stereo unspecified), the results for the inhibition in experiment [2] and in [9] were 36.9% and 97.4%, respectively.
For the compound `CC(=O)O[C@H]1CC[C@]2(C)[C@H]3CC=C4[C@@H]5[C@@H](C)[C@H](C)CC[C@]5(C(=O)NCCCN5CCN(CCCN(CC6CC6)CC6CC6)CC5)CC[C@@]4(C)[C@]3(C)CC[C@H]2C1(C)C`, the values for the IC50 in experiment [1], in experiment [5] and in experiment [6] were 0.49 µM, 0.95 µM and 2.53 µM, respectively. In experiment [7], this compound returned a Selectivity index of 5.1. Further, in experiment [8], the Ratio came to 0.51.
Consider `CC(=O)O[C@H]1CC[C@]2(C)[C@H]3CC=C4[C@@H]5[C@@H](C)[C@H](C)CC[C@]5(C(=O)NCCCN5CCN(CCCN(CC6CCCCC6)CC6CCCCC6)CC5)CC[C@@]4(C)[C@]3(C)CC[C@H]2C1(C)C`, for which the IC50 in [1] is > 100 µM.
As to `CCCCN(CCCC)CCCN1CCN(CCCNC(=O)[C@]23CC[C@@H](C)[C@H](C)[C@H]2C2=CC[C@@H]4[C@@]5(C)CC[C@H](OC(C)=O)C(C)(C)[C@@H]5CC[C@@]4(C)[C@]2(C)CC3)CC1`, in experiment [1], the IC50 came out at 1 µM.
Consider `CCCN(CCC)CCCN1CCN(CCCNC(=O)[C@]23CC[C@@H](C)[C@H](C)[C@H]2C2=CC[C@@H]4[C@@]5(C)CC[C@H](OC(C)=O)C(C)(C)[C@@H]5CC[C@@]4(C)[C@]2(C)CC3)CC1`, for which the figures for the 50% inhibitory concentration (IC50) in experiment [1], in [5] and in experiment [6] were 0.8 µM, 1 µM and 1.96 µM, respectively. Besides, the Selectivity index in experiment [7] was 2.5. In addition, the Ratio in experiment [8] is 0.79.
Take `CC(=O)O[C@H]1CC[C@]2(C)[C@H]3CC=C4[C@@H]5[C@@H](C)[C@H](C)CC[C@]5(C(=O)NCCCN5CCN(CCCNCc6ccc(O)cc6)CC5)CC[C@@]4(C)[C@]3(C)CC[C@H]2C1(C)C`: the IC50 in experiment [1] came out at 0.08 µM; in [5], 0.18 µM; in [6], 2.1 µM. Besides, in experiment [7], the Selectivity index turned out to be 27. Besides, in experiment [8], the Ratio is 0.43.
`CC(=O)O[C@H]1CC[C@]2(C)[C@H]3CC=C4[C@@H]5[C@@H](C)[C@H](C)CC[C@]5(C(=O)O)CC[C@@]4(C)[C@]3(C)CC[C@H]2C1(C)C` [O-ACETYLURSOLIC ACID] returned a half-maximal inhibitory concentration (IC50) in [1] of 24.9 µM. Moreover, the inhibition in experiment [12] turned out to be 0%.
For the compound `CC(=O)O[C@H]1CC[C@]2(C)[C@H]3CC=C4[C@@H]5[C@@H](C)[C@H](C)CC[C@]5(C(=O)NCCCN5CCN(CCCN(Cc6ccc(O)cc6)Cc6ccc(O)cc6)CC5)CC[C@@]4(C)[C@]3(C)CC[C@H]2C1(C)C`, the IC50 in experiment [1] is 0.16 µM; in experiment [5], 0.35 µM; in experiment [6] it was 1.57 µM; in experiment [3], 5250 µM. In addition, the Selectivity index in experiment [7] is on record as 9.7. In addition, in experiment [8], the Ratio worked out at 0.46. Moreover, the inhibition in experiment [13] came to 39.6%; in [14], 82.2%. Also, in experiment [4], the Ratio IC50 was 0.89.
In [1], `C[C@H]1[C@H](C)CC[C@]2(C(=O)NCCCN3CCN(CCCN)CC3)CC[C@]3(C)C(=CC[C@@H]4[C@@]5(C)CC[C@H](O)C(C)(C)[C@@H]5CC[C@]43C)[C@H]12` showed an IC50 of 0.32 µM.
`CC(=O)O[C@H]1CC[C@]2(C)[C@H]3CC=C4[C@@H]5[C@@H](C)[C@H](C)CC[C@]5(C(=O)NCCCN5CCN(CCCN(Cc6ccc(F)cc6)Cc6ccc(F)cc6)CC5)CC[C@@]4(C)[C@]3(C)CC[C@H]2C1(C)C` gave an IC50 in [1] of 20.3 µM.
On to `CC(=O)O[C@H]1CC[C@]2(C)[C@H]3CC=C4[C@@H]5[C@@H](C)[C@H](C)CC[C@]5(C(=O)NCCCN5CCN(CCCNCc6ccc([N+](=O)[O-])cc6)CC5)CC[C@@]4(C)[C@]3(C)CC[C@H]2C1(C)C`, for which the results for the IC50 in experiment [1], in [5] and in experiment [6] were 1.04 µM, 0.98 µM and 5.39 µM, respectively. This compound yielded a Selectivity index in experiment [7] of 5.2. The Ratio in experiment [8] was 1.06.
Turning to `CC(=O)O[C@H]1CC[C@]2(C)[C@H]3CC=C4[C@@H]5[C@@H](C)[C@H](C)CC[C@]5(C(=O)NCCCN5CCN(CCCN(Cc6ccc(Cl)cc6)Cc6ccc(Cl)cc6)CC5)CC[C@@]4(C)[C@]3(C)CC[C@H]2C1(C)C`, it took 46 µM to reach half-maximal inhibition in experiment [1] (IC50).
Take `COc1ccc(CN(CCCN2CCN(CCCNC(=O)[C@]34CC[C@@H](C)[C@H](C)[C@H]3C3=CC[C@@H]5[C@@]6(C)CC[C@H](OC(C)=O)C(C)(C)[C@@H]6CC[C@@]5(C)[C@]3(C)CC4)CC2)Cc2ccc(OC)cc2)cc1`: the IC50 in [1] was 6.5 µM.
